ChEMBL document CHEMBL1268877, “Novel rhodanine derivatives induce growth inhibition followed by apoptosis” (Bioorg Med Chem Lett, 2010)
Calls of active or inactive are those of the source. The calls are words filed in the database; no cut-off is given here.

Tests used:
[1] = tested on: CCRF-CEM; assay: Cytotoxicity against human CEM cells after 48 hrs by trypan blue assay; type: functional, cell-based
Summary of the method: (§1)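 Trypan blue exclusion on CEM T-cell leukemia cells given 10, 50, 100 or 250 µM compound (DMSO as vehicle control); live cells counted every 24 h after addition until control culture reached stationary phase; independent experiments; IC50 estimated at 48 and 72 h.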

[2] = tested on: CCRF-CEM; assay: Cytotoxicity against human CEM cells after 72 hrs by trypan blue assay; type: functional, cell-based; summary of the method: as §1
[3] = tested on: CCRF-CEM; assay: Cytotoxicity against human CEM cells at 10 to 250 uM by trypan blue assay; type: functional, cell-based; settings: TDE = time-dependent effect; summary of the method: as §1
[4] = tested on: CCRF-CEM; assay: Cytotoxicity against human CEM cells after 6 days by trypan blue assay; type: functional, cell-based; summary of the method: as §1
[5] = tested on: CCRF-CEM; assay: Cytotoxicity against human CEM cells at 250 uM after 6 days by trypan blue assay; type: functional, cell-based; summary of the method: as §1
[6] = tested on: CCRF-CEM; assay: Cytotoxicity against human CEM cells at 10 to 250 uM after 24 to 48 hrs by MTT assay; type: functional, cell-based
Summary of the method: (§2)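 CEM T-cell leukemia cells cultured with 10, 50, 100 and 250 µM compound (DMSO vehicle control), harvested after 24 and 48 h for MTT assay; percent viable cells calculated taking DMSO-treated cells as 100%; SD from three independent experiments.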

[7] = Cytotoxicity against human 8E5 cells at 10 to 250 uM after 24 to 48 hrs by MTT assay; type: cell-based
[8] = tested on: CCRF-CEM; assay: Cytotoxicity against human CEM cells at 10 uM after 24 to 48 hrs by MTT assay; type: functional, cell-based; summary of the method: as §2
[9] = Cytotoxicity against human 8E5 cells at 250 uM after 24 to 48 hrs by MTT assay; type: cell-based
[10] = tested on: CCRF-CEM; assay: Cytotoxicity against human CEM cells at 10 to 250 uM by LDH release assay; type: functional, cell-based; settings: TDE = time-dependent effect
Summary of the method: (§3)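 LDH release measured at 490 nm from CEM cells exposed to 10, 50, 100 and 250 µM compound for 24, 48 and 72 h; expressed as percent LDH release; SD from three independent experiments.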

[11] = tested on: CCRF-CEM; assay: Cytotoxicity against human CEM cells after 24 to 72 hrs by LDH release assay; type: functional, cell-based; summary of the method: as §3
[12] = tested on: CCRF-CEM; assay: Antiproliferative activity against human CEM cells assessed as inhibition of [3H]thymidine incorporation at 10 to 250 uM after 24 to 48 hrs by scintillation counting; type: functional, cell-based
Summary of the method: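 [3H]-thymidine added to CEM T-cell leukemia cells treated with 10, 50, 100 or 250 µM compound; radioactive counts per minute (cpm) calculated and plotted; data from independent experiments.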

[13] = tested on: CCRF-CEM; assay: Induction of cell cycle arrest in human CEM cells assessed as accumulation at subG1 phase at 10 to 250 uM after 48 hrs by propidium iodide staining-based FACS analysis; type: functional
Summary of the method: (§4)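 CEM cells treated 48 h with 10, 20, 50, 100 or 250 µM compound or DMSO vehicle, then fixed, stained with propidium iodide and analysed by flow cytometry (10,000 cells per sample); percent cells in subG1, G1, S and G2/M quantified; SD from three independent experiments.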

[14] = tested on: CCRF-CEM; assay: Induction of cell cycle arrest in human CEM cells assessed as decrease in accumulation at G2/M phase at 10 to 250 uM after 48 hrs by propidium iodide staining-based FACS analysis; type: functional; summary of the method: as §4
[15] = tested on: CCRF-CEM; assay: Induction of cell cycle arrest in human CEM cells assessed as decrease in accumulation at G1 phase at 10 to 250 uM after 48 hrs by propidium iodide staining-based FACS analysis; type: functional; summary of the method: as §4
[16] = tested on: CCRF-CEM; assay: Induction of cell cycle arrest in human CEM cells assessed as accumulation at S phase at 10 to 50 uM after 48 hrs by propidium iodide staining-based FACS analysis; type: functional; summary of the method: as §4
[17] = tested on: CCRF-CEM; assay: Induction of apoptosis in human CEM cells assessed as chromosomal DNA fragmentation at 20 uM after 72 hrs by agarose gel electrophoresis; type: functional, cell-based
Summary of the method: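 Chromosomal DNA extracted from CEM cells treated with 20 µM compound and harvested at 12, 24, 36, 48 and 72 h (DMSO control), then resolved on 1% agarose gel beside a 2-log DNA ladder.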

[18] = tested on: CCRF-CEM; assay: Cytotoxicity against human CEM cells assessed as mild induction of ROS production at 20 uM after 4 hrs by H2DCFDA staining-based flow cytometry; type: functional, cell-based
Summary of the method: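 CEM cells treated with 20 µM compound for 1, 2 and 4 h; ROS production quantified by flow cytometry, with unstained and dye-stained cells as references and H2O2 as positive control.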

| Compound | IC50 [1] | IC50 [2] | Activity [3] | Activity [4] | Activity [5] | Activity [6] | Activity [7] | Activity [8] | Activity [9] | Activity [10] | Activity [11] | inhibition [12] | Activity [13] | Activity [14] | Activity [15] | Activity [16] | Activity [17] | Activity [18] |
| --- | --- | --- | --- | --- | --- | --- | --- | --- | --- | --- | --- | --- | --- | --- | --- | --- | --- | --- |
| CCN1C(=O)C(=C(C)C)OC1=S | 80 µM | 50 µM | tde | Dose-dependent effect | Active | Active | Non-toxic |  |  |  |  |  |  |  |  |  |  |  |
| CC(C)=C1C(=O)N(C)C(=S)N1C | 70 µM | 40 µM | tde | Dose-dependent effect | Active | Active | Non-toxic |  |  |  |  |  |  |  |  |  |  |  |
| CCN1C(=O)/C(=C\c2ccccc2)SC1=S | 8 µM | 6 µM | tde | Dose-dependent effect | Active |  |  | Active | Toxic | tde | Dose-dependent effect | Active | Active | Active | Active | Active | Active | Active |
